Activity calls are given as the source filed them. Cut-off read from the data, not from the text of the source, unless noted: active = inhibition above about 30%; inactive = the rest.
Experiments:
[1] = Her2 expression decrease, cell viability multiplex – SKBR3 breast tumor cells, AlphaScreen, ATP viability, primary screen (AID 461;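 active = Her2 level under about 52% in both replicate screens, with viability over 70% of control, limit read from the data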;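 for Her2 level: lower value means less Her2 protein in the cells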;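 for viability: percent of carrier control wells set as 100% viability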); details: SKBR3 Her2 protein level, 18-24 h, measured here: SKBR3 viability, ATP luminescence, at 10 µM
[2] = molecular target: Receptor tyrosine-protein kinase erbB-2 (Homo sapiens) (UniProt P04626); assay: as above; details: 18-24 h, at 10 µM, stronger effect = lower value
Chain of Receptor tyrosine-protein kinase erbB-2 (Homo sapiens) (P04626 whole entry, looked up): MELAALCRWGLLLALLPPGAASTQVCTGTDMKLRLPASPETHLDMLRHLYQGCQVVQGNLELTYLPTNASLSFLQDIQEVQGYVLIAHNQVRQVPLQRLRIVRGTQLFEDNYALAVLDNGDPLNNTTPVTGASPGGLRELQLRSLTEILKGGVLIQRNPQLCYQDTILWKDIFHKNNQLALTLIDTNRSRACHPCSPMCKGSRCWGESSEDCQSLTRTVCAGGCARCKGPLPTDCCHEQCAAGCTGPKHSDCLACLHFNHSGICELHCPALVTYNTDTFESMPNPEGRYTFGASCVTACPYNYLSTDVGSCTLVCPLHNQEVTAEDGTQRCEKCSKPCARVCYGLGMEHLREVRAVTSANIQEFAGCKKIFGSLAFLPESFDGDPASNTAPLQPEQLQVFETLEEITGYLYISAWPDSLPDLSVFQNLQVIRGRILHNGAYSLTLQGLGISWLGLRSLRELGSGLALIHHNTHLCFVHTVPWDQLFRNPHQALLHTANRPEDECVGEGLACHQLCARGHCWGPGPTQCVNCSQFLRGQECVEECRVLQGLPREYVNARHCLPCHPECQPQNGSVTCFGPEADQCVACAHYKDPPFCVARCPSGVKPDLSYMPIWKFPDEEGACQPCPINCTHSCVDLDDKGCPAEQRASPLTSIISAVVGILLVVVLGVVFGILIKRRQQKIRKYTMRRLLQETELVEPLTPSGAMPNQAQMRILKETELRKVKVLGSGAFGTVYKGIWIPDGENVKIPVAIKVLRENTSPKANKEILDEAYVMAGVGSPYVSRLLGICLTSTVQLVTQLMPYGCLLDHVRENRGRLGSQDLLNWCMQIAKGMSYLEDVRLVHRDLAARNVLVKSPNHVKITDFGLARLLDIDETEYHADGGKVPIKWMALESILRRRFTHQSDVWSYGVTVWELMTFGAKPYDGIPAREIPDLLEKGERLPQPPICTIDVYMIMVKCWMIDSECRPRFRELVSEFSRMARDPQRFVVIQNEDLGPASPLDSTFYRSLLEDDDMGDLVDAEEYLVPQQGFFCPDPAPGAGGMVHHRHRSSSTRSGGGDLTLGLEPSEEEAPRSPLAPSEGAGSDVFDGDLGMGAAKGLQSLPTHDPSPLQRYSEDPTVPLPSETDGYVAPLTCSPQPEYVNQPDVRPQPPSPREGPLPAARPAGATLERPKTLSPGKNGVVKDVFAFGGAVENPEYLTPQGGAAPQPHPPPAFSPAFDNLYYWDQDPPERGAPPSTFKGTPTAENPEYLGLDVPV

[3] = reduced viability of SK-BR-3 breast cancer cells – cell-based, 24 h, human, pilot screen (AID 572;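 active = viability at or below 10% of carrier control in both of two separate runs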;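 note: compound exposure lasted between 18 and 24 h rather than exactly 24 h; 100% = carrier-treated control wells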); details: SK-BR-3 viability, CellTiter-Glo luminescence, at 10 µM, stronger effect = lower value
[4] = HUVEC growth inhibition – cell-based, human, primary screen (AID 575;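 active = viability at or below 30% in both replicate assays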;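 note: 100% = median of untreated cell wells with 0.1% DMSO on each plate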); details: HUVEC proliferation, CellTiter-Glo luminescence, 72 h; at 10 µM; stronger effect = lower value
How it was run: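 Test system: HUVEC primary cells. Quantity: 1250 endothelial cells in each well. Dosing: single-point 10 µM, DMSO 0.1% final. Incubation: 72 h treatment at 37 °C. Measured by: CTG luminescence. Control set: DMSO cell controls and MePR drug controls. Plate: collagen-coated 384-well format.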

[5] = H69AR cell proliferation blockers – human, duplicate replicates, primary screen (AID 580;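 active = viability at or under a set limit in both replicates, limit being median viability minus 3 SD, cut at about 48% in these data, passing the limit was not always enough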;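 note: 100% = mean luminescence of untreated wells and 0% = no signal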); details: H69AR lung tumor cells viability, ATP luminescence, 72 h; at 10 µM; stronger effect = lower value
[6] = MRP1 drug-resistance reversers in H69AR cells – cell-based, doxorubicin co-treatment, pilot screen (AID 601;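 active = viability loss from added drug above about 55%, and viability with drug at most 40%, in both replicates, limit read from the data, passing the limit was not always enough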); details: CellTiter-Glo, 72 h, at 10 µM; for differential viability (reversal): stronger effect = higher value
[7] = yeast transport mutant growth inhibition pilot in 384-well plates, post-Golgi transport modulator project (AID 636; in the data active = inhibition above about 31%); details: absorbance 615 nm, about 18 h, stronger effect = higher value
[8] = growth suppression of yeast trafficking mutant, preliminary HTS, modulators of trafficking downstream of Golgi apparatus project, 1536-format plate, OD 615 nm (AID 637); details: yeast transport mutant growth, absorbance 615 nm, 18 h; stronger effect = higher value
[9] = H69AR cells + 2 uM doxorubicin, measured here: viability with 2 uM doxorubicin, stronger effect = lower value
[10] = H69AR cells, compound alone cytotoxicity

Structure (SMILES) | viability [1] [%] | Her2 level [2] | viability [3] | viability [4] | viability [5] | differential viability (reversal) ([6]; H69AR cells + 2 uM doxorubicin) | viability [6, 9] [%] | viability [6, 10] [%] | inhibition [7] | inhibition [8]
CCOC(=O)C(NC(=O)c1ccc(OC)cc1)(N1CCOCC1)C(F)(F)F (stereo not given) | 112 | 95.5% (inactive) | 112% (inactive) | 115% (inactive) | 100% (inactive) | -2.41% (inactive) | 102 | 100 | -4.81% (inactive) | 0.32% (inactive)
COC(=O)c1cc(Br)c(=O)n(CCC2=CCCCC2)c1 | 81.5 | 99.5% (inactive) | 81.5% (inactive) | 92.5% (inactive) | 89.9% (inactive) | 1.54% (inactive) | 88.4 | 89.9 | -0.27% (inactive) | 6.89% (inactive)
CCOC(=O)CN(C(=O)CSc1nnc(-c2ccncc2)n1CCCN(C)C)c1ccccc1 | 107 | 98.5% (inactive) | 107% (inactive) | 106% (inactive) | 87.6% (inactive) | 9.5% (inactive) | 78.1 | 87.6 | -5.19% (inactive) | 1.9% (inactive)
Cc1nc2cccc(C(=O)NC3CCCCC3)c2o1 | 100 | 101% (inactive) | 100% (inactive) | 98.6% (inactive) | 93.1% (inactive) | 8.96% (inactive) | 84.2 | 93.1 | -3.73% (inactive) | 7.05% (inactive)
COc1ccccc1CN1CC(C(=O)N2CCN(c3ccc(F)cc3)CC2)CC1=O (stereo not given) | 92 | 86% (inactive) | 92% (inactive) | 98% (inactive) | 88.8% (inactive) | -3.51% (inactive) | 92.3 | 88.8 | -2.24% (inactive) | 11.5% (inactive)
O=S(=O)(NCC1CCCO1)c1cccc(C(F)(F)F)c1 (stereo not given) | 97 | 93.5% (inactive) | 97% (inactive) | 95.1% (inactive) | 95.1% (inactive) | 6.7% (inactive) | 88.4 | 95.1 | -0.66% (inactive) | -5.64% (inactive)
Cc1cccc(OCCCc2c(C)n[nH]c2C)c1 | 102 | 118% (inactive) | 102% (inactive) | 121% (inactive) | 98.7% (inactive) | 20.4% (inactive) | 78.4 | 98.7 | 5.32% (inactive) | -8% (inactive)
COCC(=O)Nc1sc2c(c1C(=O)OC)C(C(=O)OC)CC2 (stereo not given) | 75.5 | 108% (inactive) | 75.5% (inactive) | 84.6% (inactive) | 101% (inactive) | 12.5% (inactive) | 88.6 | 101 | 3.16% (inactive) | 11.4% (inactive)
CCCCCCn1c(SCCCC)nc2c1c(=O)[nH]c(=O)n2C | 93.5 | 99% (inactive) | 93.5% (inactive) | 72.7% (inactive) | 88.2% (inactive) | 0.76% (inactive) | 87.5 | 88.2 | -5.07% (inactive) | -5% (inactive)
O=S(=O)(NCc1cccnc1)c1cccc2nsnc12 | 98 | 83.5% (inactive) | 98% (inactive) | 89.6% (inactive) | 92.3% (inactive) | 6.5% (inactive) | 85.8 | 92.3 | -7.07% (inactive) | 6.56% (inactive)
CCOC(=O)C1=C(C)N=C2SC(C)C(=O)N2C1c1cccc(F)c1 (stereo not given) | 102 | 89.5% (inactive) | 102% (inactive) | 85.2% (inactive) | 87.5% (inactive) | 0.855% (inactive) | 86.7 | 87.5 | -3.82% (inactive) | 1.13% (inactive)
O=C(Cc1ccccc1)N1CCCC(c2nc(-c3cccs3)no2)C1 (stereo not given) | 91.5 | 111% (inactive) | 91.5% (inactive) | 95.5% (inactive) | 102% (inactive) | 16.8% (inactive) | 85.7 | 102 | -5.27% (inactive) | -3.61% (inactive)
CCN(CCNC(=O)C1CCN(S(=O)(=O)CC)CC1)c1ccccc1 | 124 | 92.5% (inactive) | 124% (inactive) | 112% (inactive) | 95.7% (inactive) | 6.31% (inactive) | 89.4 | 95.7 | -7.84% (inactive) | -8.33% (inactive)
Cc1ccc(N2CCN(C(=S)c3ccc(N(C)C)cc3)CC2)cc1 | 89.5 | 82.5% (inactive) | 89.5% (inactive) | 91.8% (inactive) | 82.6% (inactive) | -9.83% (inactive) | 92.4 | 82.6 | -3.92% (inactive) | -6.19% (inactive)
Cc1ccc(/C=c2\sc3nc(-c4ccccc4Br)nn3c2=O)o1 | 89 | 85% (inactive) | 89% (inactive) | 110% (inactive) | 95.5% (inactive) | 6.48% (inactive) | 89 | 95.5 | -7.47% (inactive) | 10.7% (inactive)
Cc1ccc(Nc2cc(C)nc3ncnn23)c(Cl)c1 | 85 | 88.5% (inactive) | 85% (inactive) | 87% (inactive) | 97% (inactive) | 12.2% (inactive) | 84.9 | 97 | -3.33% (inactive) | -2.3% (inactive)

Structure (SMILES) | viability [1] [%] | Her2 level [2] | viability [3] | viability [4] | viability [5] | differential viability (reversal) ([6]; H69AR cells + 2 uM doxorubicin) | viability [6, 9] [%] | viability [6, 10] [%] | inhibition [7] | inhibition [8]
CCOC(=O)c1c(C)[nH]c(C)c1C(=O)COc1ccc(NC(=O)c2ccco2)cc1 | 88.5 | 102% (inactive) | 88.5% (inactive) | 91.8% (inactive) | 86.9% (inactive) | -6.89% (inactive) | 93.8 | 86.9 | -1.43% (inactive) | 3.65% (inactive)
O=C(COc1ccccc1Cl)NCc1ccco1 | 89.5 | 78.5% (inactive) | 89.5% (inactive) | 103% (inactive) | 107% (inactive) | 15.4% (inactive) | 91.6 | 107 | -0.81% (inactive) | -3.93% (inactive)
O=C(C1CCCO1)N1CCN(Cc2nc3ccccc3c(=O)[nH]2)CC1 (stereo not given) | 91.5 | 92% (inactive) | 91.5% (inactive) | 96.3% (inactive) | 94.9% (inactive) | -10% (inactive) | 105 | 94.9 | -7.16% (inactive) | 0.16% (inactive)
CCOC(=O)c1[nH]c2ccc(C)cc2c1N=C(C)N(C)C | 100 | 89% (inactive) | 100% (inactive) | 96.5% (inactive) | 97.7% (inactive) | 6.32% (inactive) | 91.4 | 97.7 | -0.66% (inactive) | -5.32% (inactive)
COc1ccc(S(=O)(=O)CCC(=O)O)cc1 | 96.5 | 83.5% (inactive) | 96.5% (inactive) | 93.7% (inactive) | 106% (inactive) | 10.3% (inactive) | 95.7 | 106 | -4.05% (inactive) | 2.54% (inactive)
O=C(COC(=O)c1ccccc1O)Nc1ccc(OC(F)F)cc1 | 78 | 123% (inactive) | 78% (inactive) | 93.7% (inactive) | 93.2% (inactive) | 2.67% (inactive) | 90.5 | 93.2 | 5.14% (inactive) | 32.4% (active)
COc1cc(NC(=O)c2cc(OC)c(OC)c(OC)c2)c(OC)cc1NC(=O)CN1CCCCC1 | 86.5 | 68.5% (inactive) | 86.5% (inactive) | 67.9% (inactive) | 65.9% (inactive) | -11.7% (inactive) | 77.6 | 65.9 | -5.27% (inactive) | -7.5% (inactive)
CCOCCCNC(=O)CS(=O)(=O)Cc1nc(-c2cccc(OC)c2)oc1C | 128 | 92% (inactive) | 128% (inactive) | 88.4% (inactive) | 84% (inactive) | -3.73% (inactive) | 87.8 | 84 | -4.81% (inactive) | 5.24% (inactive)
Cc1sc2ncnc(OCC(=O)N3CCN(S(=O)(=O)c4ccc(Cl)cc4)CC3)c2c1C | 92.5 | 86% (inactive) | 92.5% (inactive) | 89.2% (inactive) | 84.8% (inactive) | 0.87% (inactive) | 84 | 84.8 | 0.53% (inactive) | -0.91% (inactive)
Cc1cc(O)c(C(C)C)cc1N=C1CSC(=O)N1 | 89 | 78.5% (inactive) | 89% (inactive) | 95.3% (inactive) | 87.7% (inactive) | 1.7% (inactive) | 86 | 87.7 | -2.11% (inactive) | -1.82% (inactive)
O=c1oc2ccccc2n1CCn1c2ccccc2c2nc3ccccc3nc21 | 85 | 96% (inactive) | 85% (inactive) | 53.2% (inactive) | 34.2% (active) | -3.67% (inactive) | 37.8 | 34.2 | -1.05% (inactive) | -3.71% (inactive)
Cc1cc(C(=O)N2CCN(C/C=C/c3ccccc3)CC2)no1 | 92.5 | 97.5% (inactive) | 92.5% (inactive) | 93.8% (inactive) | 93.2% (inactive) | 0.745% (inactive) | 92.5 | 93.2 | -4.05% (inactive) | 2.62% (inactive)
COc1cc(C2C(C#N)=C(N)Oc3cc(N)ccc32)cc(OC)c1OC (stereo not given) | 91.5 | 75% (inactive) | 91.5% (inactive) | 42.1% (inactive) | 32.3% (active) | -28.8% (inactive) | 61.1 | 32.3 | -4% (inactive) | 8.03% (inactive)
COc1ccc(/C(O)=C2/C(=O)C(=O)N(CC3CCCO3)C2c2cccc(OC)c2)cc1 (stereo not given) | 106 | 87.5% (inactive) | 106% (inactive) | 81.9% (inactive) | 94.2% (inactive) | 7.73% (inactive) | 86.5 | 94.2 | -4.93% (inactive) | 2.3% (inactive)
Cc1ccc(NC2=NC3(CCCCC3)N=C(N)N2)c(C)c1 | 114 | 96% (inactive) | 114% (inactive) | 87.9% (inactive) | 102% (inactive) | 18.6% (inactive) | 83.9 | 102 | 2.16% (inactive) | -5.87% (inactive)
S=C(c1ccc(-c2cc(Cl)ccc2Cl)o1)N1CCOCC1 | 80.5 | 85% (inactive) | 80.5% (inactive) | 86.4% (inactive) | 98.5% (inactive) | -8.1% (inactive) | 107 | 98.5 | -0.4% (inactive) | 5.16% (inactive)
